Experimental data reported in PubChem BioAssay.
Calls of active or inactive are those of the source.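 How the source made its calls, unless noted: active means fluorescence slope higher than the sample average by over 3 SD (cut at about -0.22 in these data, passing the limit was not always enough); inactive means the rest.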

Key:
[1] = inhibitors of TNFa-induced NFkB p65 translocation, primary screen, imaging, HUVEC, MLSMR starter and 10KST1 sets (AID 438;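 active means inhibition above 20% together with a positive visual image hit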;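 further: compound added about 3h40 before a 20 min TNFalpha stimulation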;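 on inhibition: signal is the nuclear over cytoplasmic p65 intensity ratio per well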); conditions: HUVEC TNFa-induced p65 nuclear translocation; cell count: measured here: nuclei count (cytotoxicity indicator), at 2.08 µM; inhibition: at 2 µM, stronger effect = higher value, 0% TNFa-plus-vehicle, 100% no-TNFa wells
[2] = inhibitors of mutant huntingtin aggregation, primary screen, imaging, exon1htt(103Q)mCFP cells, high-content imaging (AID 483;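 active means visual image review flags a hit and inhibition of aggregation exceeds 20%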;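 further: compound exposure lasted 3 days before fixation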;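 on nuclei count: percent of the per-plate median nuclei count of sample wells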); conditions: exon1htt(103Q)mCFP cell line, aggregate imaging, at 2 µM; inhibition of aggregation: stronger effect = higher value; nuclei count: measured here: cell count, toxicity
[3] = inhibitors of E-selectin induction by TNFa, primary screen, imaging, HUVEC, immunofluorescence, MLSMR starter and 10KST1 sets (AID 487;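 active means visually confirmed hit in the image check and inhibition above 20%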;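 on inhibition: signal is fraction of cell area covered by stained E-selectin grains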;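 on nuclei count: 100% = median nuclei count of all wells on the same plate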); conditions: HUVEC TNFalpha-induced E-selectin immunofluorescence imaging, at 2 µM; inhibition: stronger effect = higher value; nuclei count: measured here: cell number, toxicity
[4] = target: Voltage-gated potassium channel subunit beta-2 (Rattus norvegicus) (UniProt P62483); test: KvBeta enzyme negative modulators, primary screen, biochemical, NADPH fluorescence (AID 622); conditions: recombinant KvBeta, 4-cyanobenzaldehyde reduction, at 10 µM, stronger effect = higher value;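 further: slope of raw intensity against log time taken from 70 to 1610 s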
Sequence of Voltage-gated potassium channel subunit beta-2 (Rattus norvegicus) (P62483 whole entry, looked up): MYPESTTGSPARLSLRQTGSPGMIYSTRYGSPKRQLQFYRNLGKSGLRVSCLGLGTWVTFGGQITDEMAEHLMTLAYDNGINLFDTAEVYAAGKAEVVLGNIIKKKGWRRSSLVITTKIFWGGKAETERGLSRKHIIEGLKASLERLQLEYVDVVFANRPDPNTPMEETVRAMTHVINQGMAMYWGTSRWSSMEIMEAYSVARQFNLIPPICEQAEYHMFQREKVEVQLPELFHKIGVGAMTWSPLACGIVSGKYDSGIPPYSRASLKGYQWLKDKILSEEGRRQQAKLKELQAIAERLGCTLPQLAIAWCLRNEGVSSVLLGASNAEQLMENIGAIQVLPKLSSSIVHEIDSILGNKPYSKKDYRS

[5] = target: Voltage-gated potassium channel subunit beta-2 (Rattus norvegicus) (UniProt P62483); test: KvBeta positive modulators, primary screen, biochemical, NADPH fluorescence (AID 623;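 active means NADPH fluorescence slope more negative than the mean of all samples by about 3 SD, 99.7% confidence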;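 further: fluorescence intensity change per second fitted from 20 to 320 s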); conditions: Recombinant KvBeta, NADPH fluorescence decrease slope, 10 min; at 10 µM; stronger effect = lower value
[6] = target: Muscarinic acetylcholine receptor M4 (Homo sapiens) (UniProt P08173); test: compounds altering M4/GIRK thallium flux, either direction, primary screen, M4 allosteric agonist project, cell-based, HEK293 M4/GIRK, BTC-AM (AID 625;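 active means fluorescence slope after compound addition differing from the mean of all tested samples at 99.7% confidence, mostly higher but some lower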;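 further: thallium influx through GIRK channels coupled to M4 in HEK293 cells with BTC-AM dye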); conditions: at 10 µM, actives lie on both sides
Sequence of Muscarinic acetylcholine receptor M4 (Homo sapiens) (P08173 whole entry, looked up): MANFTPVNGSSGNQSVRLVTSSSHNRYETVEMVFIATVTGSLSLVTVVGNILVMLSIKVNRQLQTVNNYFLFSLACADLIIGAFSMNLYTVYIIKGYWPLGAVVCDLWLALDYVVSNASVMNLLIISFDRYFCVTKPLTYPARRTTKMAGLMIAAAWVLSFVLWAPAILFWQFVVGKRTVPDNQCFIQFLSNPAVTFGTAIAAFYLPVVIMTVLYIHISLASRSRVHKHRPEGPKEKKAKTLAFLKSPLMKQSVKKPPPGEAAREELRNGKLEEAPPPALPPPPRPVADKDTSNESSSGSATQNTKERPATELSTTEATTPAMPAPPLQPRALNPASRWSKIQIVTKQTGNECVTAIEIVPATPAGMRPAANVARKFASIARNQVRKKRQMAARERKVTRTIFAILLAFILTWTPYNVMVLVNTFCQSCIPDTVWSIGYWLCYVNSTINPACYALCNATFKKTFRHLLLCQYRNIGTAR
Procedure, shortened: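 Material: HEK293 cells with M4 receptor and GIRK channels; Times: cells overnight at 37 °C, BTC-AM loading 1 h, reads 2 min total; Technique: kinetic BTC-AM fluorescence sampled at 1 Hz, 10 s pre-addition baseline; Read-out basis: slope over 15–24 s of trace normalized to starting intensity; Controls: carbachol positive, DMSO negative.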

[7] = inhibitors of Sendai virus-induced IRF3 signaling, primary screen, TLR/RLR signaling modifier project, cell-based, Sendai virus stimulus, luciferase, 10K MLSCN set (AID 602276;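 active means inhibition at or above 50% at 10 µM; inactive means inhibition below 50%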;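 further: firefly luciferase from ISG56 promoter only with Renilla not read in this screen; 0% = Sendai virus plus DMSO and 100% = medium plus DMSO without virus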); conditions: HEK293 RL24 IRF3 luciferase reporter, at 10 µM, stronger effect = higher value
[8] = inhibitors of poly I:C-induced TLR3 signaling, primary screen, cell-based, poly I:C stimulus, luciferase, 10K MLSCN set (AID 602277;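 active means inhibition of the reporter signal at or above 50%; inactive means inhibition below 50%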); conditions: HEK293-TLR3 RL24 IRF3 luciferase reporter, at 10 µM, stronger effect = higher value

SMILES	cell count [1]	inhibition [1]	inhibition of aggregation [2]	nuclei count [2] [%]	inhibition [3]	nuclei count [3] [%]	fluorescence slope [4]	NADPH fluorescence slope [5]	fluorescence slope [6]	inhibition [7]	inhibition [8]
CN(C)S(=O)(=O)n1cnc(-c2ccccc2)c1-c1ccccc1	382	2.8% (inactive)	10.1% (inactive)	100	-26.1% (inactive)	107	-0.497 (inactive)	-9.7e-06 (inactive)	0.00475 (inactive)	11.2% (inactive)	20.5% (inactive)
COc1cc(C(=O)N2CCCC(c3nc(-c4cccs4)no3)C2)cc(OC)c1OC (stereo not drawn)	709	-19.4% (inactive)	4.4% (inactive)	89	-30.6% (inactive)	101	-0.508 (inactive)	-0.000226 (inactive)	0.00584 (inactive)	13.5% (inactive)	12.8% (inactive)
CCOc1ccccc1CN1C(=O)c2ccccc2C1C(=O)NCC1CCCO1 (stereo not drawn)	350	7.9% (inactive)	6.8% (inactive)	107	-214% (inactive)	114	-0.585 (inactive)	2.5e-05 (inactive)	0.00509 (inactive)	7.6% (inactive)	5.52% (inactive)
O=C(COc1ncnc2ccccc12)NCc1ccc2c(c1)OCO2	345	-1.6% (inactive)	-8.2% (inactive)	101	-38.6% (inactive)	105	-0.584 (inactive)	-5e-06 (inactive)	0.00352 (inactive)	15.1% (inactive)	16.2% (inactive)
CC1Cc2cc(/C(O)=C3/C(=O)C(=O)N(CCN4CCOCC4)C3c3cccc(O)c3)ccc2O1 (stereo not drawn)	576	-2.7% (inactive)	-17.8% (inactive)	105	-18.4% (inactive)	94.9	-0.573 (inactive)	-8.9e-05 (inactive)	0.00539 (inactive)	-19.1% (inactive)	-6.57% (inactive)
O=c1cc(-c2ccc(Cl)cc2)[nH][nH]1	523	-2.4% (inactive)	10.1% (inactive)	104	54.7% (inactive)	47.1	-0.27 (inactive)	-4.3e-05 (inactive)	0.00862 (inactive)	15.8% (inactive)	-16.8% (inactive)
CCNC(=O)c1ccc(NS(=O)(=O)c2ccccc2)cc1	340	-4.8% (inactive)	16% (inactive)	123	-44.8% (inactive)	102	-0.551 (inactive)	-0.000105 (inactive)	0.00291 (inactive)	13.3% (inactive)	12.4% (inactive)
CC1=C(C#N)C(c2ccc3ncccc3c2)C(C#N)=C(C)N1	641	1.7% (inactive)	-43.5% (inactive)	130	-66.3% (inactive)	110	-0.44 (inactive)	1.3e-05 (inactive)	0.0045 (inactive)	5.74% (inactive)	5.72% (inactive)
CN(C)/C=c1\sc2c(C#N)cc(C(=O)c3ccc(Br)cc3)n2c1=O	398	8.6% (inactive)	5.6% (inactive)	102	0.2% (inactive)	102	-0.439 (inactive)	-5.9e-05 (inactive)	-0.00984 (active)	-3.73% (inactive)	19.1% (inactive)
COC(=O)C1(C)NC(c2ccco2)C2C(=O)N(c3ccc(C)cc3)C(=O)C21 (stereo not drawn)	560	-17.5% (inactive)	-8.7% (inactive)	113	-40.3% (inactive)	114	-0.318 (inactive)	-3.5e-05 (inactive)	0.00521 (inactive)	14.7% (inactive)	17.2% (inactive)
CCOc1cc(C2C(C(=O)c3ccccc3)=C(C(=O)OC)Nc3nnnn32)ccc1O (stereo not drawn)	351	-7.9% (inactive)	0% (inactive)	110	-69.2% (inactive)	157	-0.52 (inactive)	-3.5e-05 (inactive)	0.00584 (inactive)	0.723% (inactive)	11.1% (inactive)
CN(C)Cc1c(O)ccc2oc(Cc3ccccc3)cc12	676	-9.1% (inactive)	14.8% (inactive)	65.8	-12.9% (inactive)	104	-0.533 (inactive)	-6.9e-06 (inactive)	0.00447 (inactive)	22.6% (inactive)	22.2% (inactive)
CC(C)=CCCC(C)NC(=O)NC1CCCCC1 (stereo not drawn)	227	-9.6% (inactive)	-23.2% (inactive)	91.1	-50.8% (inactive)	87	-0.546 (inactive)	-2.7e-05 (inactive)	0.00495 (inactive)	-0.0287% (inactive)	-0.553% (inactive)
CCCN1C2=C(C(=O)CCC2)C(c2ccc(O)c(Br)c2)C2=C1CCCC2=O	736	-30.6% (inactive)	2% (inactive)	97.2	-7.3% (inactive)	107	-0.531 (inactive)	-5.9e-05 (inactive)	0.00464 (inactive)	9.76% (inactive)	17.2% (inactive)
COc1ccccc1C1c2c(oc3ccc(Cl)cc3c2=O)C(=O)N1c1cc(C)on1 (stereo not drawn)	345	-5% (inactive)	2.2% (inactive)	103	-13.8% (inactive)	112	-0.555 (inactive)	2.1e-05 (inactive)	0.0044 (inactive)	24.8% (inactive)	16.8% (inactive)
COC(=O)c1cc(Br)ccc1-c1ccc(/C=N/n2nnnc2N)o1	438	1% (inactive)	-4.4% (inactive)	97.9	-56% (inactive)	111	-0.531 (inactive)	-2.3e-05 (inactive)	0.00728 (inactive)	15.2% (inactive)	24.4% (inactive)
CCOC(=O)CSc1nc2ccccc2c(=O)n1CCN1CCOCC1	513	-3.4% (inactive)	-7.1% (inactive)	96.3	4.2% (inactive)	109	-0.474 (inactive)	-1.3e-06 (inactive)	0.00551 (inactive)	-2.06% (inactive)	17.7% (inactive)
OCc1nc2ccccc2n1CC(O)Cn1ccc2ccccc21 (stereo not drawn)	463	2.9% (inactive)	-7.1% (inactive)	98.2	-71.2% (inactive)	117	-0.577 (inactive)	-5e-05 (inactive)	0.00376 (inactive)	1.37% (inactive)	-8.82% (inactive)
N#CCCCN1C(=O)C(O)(CC(=O)c2ccc3c(c2)OCCO3)c2ccccc21 (stereo not drawn)	698	-8.8% (inactive)	-16.7% (inactive)	100	-15.5% (inactive)	112	-0.567 (inactive)	1.9e-06 (inactive)	0.0053 (inactive)	7.56% (inactive)	11.6% (inactive)
CCc1nccn1S(=O)(=O)c1ccc2ccc(C)cc2c1	319	-8.5% (inactive)	-4.1% (inactive)	104	-60.6% (inactive)	112	-0.512 (inactive)	1.6e-05 (inactive)	0.00461 (inactive)	-9.41% (inactive)	-15.4% (inactive)
N#CCSc1nc2c(c(C3CC=CCC3)c1C#N)CCC2 (stereo not drawn)	436	8% (inactive)	-9.6% (inactive)	100	-44.5% (inactive)	112	-0.552 (inactive)	-1.6e-05 (inactive)	0.00409 (inactive)	-0.626% (inactive)	27.7% (inactive)
COc1cc(-c2noc(-c3cccc(Cl)c3)n2)cc(OC)c1OC	778	-0.6% (inactive)	-21% (inactive)	103	-33.7% (inactive)	113	-0.568 (inactive)	2.5e-05 (inactive)	0.00623 (inactive)	6.15% (inactive)	-21.6% (inactive)
O=C(CN1C(=O)c2cccc3cccc1c23)NCC1CCCO1 (stereo not drawn)	356	20.1% (inactive)	13.2% (inactive)	79.5	-58% (inactive)	102	-0.433 (inactive)	-4.9e-05 (inactive)	0.00404 (inactive)	-5.13% (inactive)	-11.1% (inactive)
COc1ccc(N(CC(=O)Nc2ccccc2SC)S(C)(=O)=O)cc1OC	485	-15.7% (inactive)	-12% (inactive)	65.5	-4.5% (inactive)	102	-0.468 (inactive)	-9.7e-06 (inactive)	0.00494 (inactive)	19.9% (inactive)	19.3% (inactive)
O=C(CCCn1c(=O)c2sccc2n(CC(=O)NCc2ccco2)c1=O)NCc1ccco1	263	2.8% (inactive)	-6.2% (inactive)	98.5	-49.2% (inactive)	117	-0.567 (inactive)	-5.7e-05 (inactive)	0.00613 (inactive)	13.9% (inactive)	15% (inactive)
CCOCC(=O)Nc1nc2ccc(OC)cc2s1	411	2.9% (inactive)	-11.8% (inactive)	102	-85.2% (inactive)	127	-0.522 (inactive)	-0.000124 (inactive)	0.00427 (inactive)	-34.1% (inactive)	-111% (inactive)
COc1ccc(N2C(=O)C3CCCN3C2c2ccc(F)cc2)cc1Cl (stereo not drawn)	412	-2.7% (inactive)	-12.9% (inactive)	101	18.5% (inactive)	89.1	-0.538 (inactive)	-1.5e-05 (inactive)	0.00539 (inactive)	7.49% (inactive)	14.6% (inactive)
Cc1ccc(C(=O)Nc2ccc3c(c2)OCO3)o1	466	0% (inactive)	-13.9% (inactive)	106	-17.5% (inactive)	121	-0.603 (inactive)	-2.2e-05 (inactive)	0.00576 (inactive)	-40.3% (inactive)	-49.6% (inactive)
